Shown are actives, neighbours in structure and some others; about 1.4% of the full set was active somewhere.
FXIIa inh 1536 = blocks human coagulation factor XIIa protease activity | actives 0.3% (n = 220,000) | purified FXIIa, Boc-QGR-AMC fluorogenic substrate, 2 h | inhibition, % at 5 µM | P00748 | AID 800; in the data active = inhibition above about 40%;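 also: 0% = enzyme with no compound and 100% = blank without enzyme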
KLK5 inh = inhibitors of human kallikrein 5 | recombinant hK5, fluorogenic AMC substrate cleavage | actives 0.59% (n = 210,000) | Q9Y337 | inhibition, % at 5 µM;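 active = inhibition of 40% or more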;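 also: 0% = enzyme controls without compound and 100% = no-enzyme blanks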
Target sequence (Q9Y337 67-293 limits assumed): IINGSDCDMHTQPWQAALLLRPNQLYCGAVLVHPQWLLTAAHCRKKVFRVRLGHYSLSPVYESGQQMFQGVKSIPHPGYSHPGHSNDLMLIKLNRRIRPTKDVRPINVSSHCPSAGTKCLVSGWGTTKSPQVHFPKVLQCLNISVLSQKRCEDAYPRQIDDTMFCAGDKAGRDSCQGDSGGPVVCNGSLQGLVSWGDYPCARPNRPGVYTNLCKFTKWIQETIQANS
m-calpain inh = blocks pig calpain II enzyme activity | purified calpain II, fluorogenic peptide substrate, 30 min | inhibition, % at 16 µM | actives 0.37% (n = 220,000);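 active = inhibition above about 50%, limit read from the data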
FXIa inh 1536 = inhibitors of human coagulation factor XIa; P03951; purified FXIa, Boc-Glu-Ala-Arg-AMC fluorogenic substrate; inhibition, % at 5 µM; actives 0.14% (n = 220,000); AID 798;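 active = inhibition of at least 40%; inactive = inhibition below 40%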;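 also: fluorescence of freed AMC excited at 355 nm; 0% = enzyme without compound and 100% = no enzyme blank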
thrombin 1536 = thrombin (human) inhibition. inhibition, % at 5 µM. actives 0.26% (n = 220,000). alpha-thrombin, Boc-VPR-AMC fluorogenic substrate cleavage;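 active = inhibition at or above 40%; inactive = inhibition below 40%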;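 also: 0% = enzyme with no compound and 100% = wells without enzyme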
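System: human alpha-thrombin protein; Compound dosing: one concentration per compound, 5 µM, with 0.2% DMSO; Timing: reaction at room temperature; Technique: AMC fluorescence, 355/460 nm; Controls: enzyme without compound as high, wells lacking enzyme as low.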
Numbers without * were called inactive; nt = not tested or not shown.

SMILES	FXIIa inh 1536	KLK5 inh	m-calpain inh	FXIa inh 1536	thrombin 1536
CCCCNS(=O)(=O)c1ccc2nc(SCC(=O)Nc3ccccc3Cl)[nH]c2c1	14.4	-4.4	56.4*	8.7	-5.9
Cn1cc(C(=O)c2ccc(Cl)cc2Cl)cc1C(=O)N/N=C(\N)COc1ccc(F)cc1	9.2	-111.2	-46.8	-0.6	75.7*
COc1ccc(C(=O)N2CCSC2=S)cc1OC	14.8	28.1	5.8	6.4	4.8
O=C(CSc1ncccn1)N/N=C/c1ccccc1[N+](=O)[O-]	8.0	-3.5	6.6	-2.4	-6.9
CCOc1ccc(N2C(=O)C3Sc4[nH]c(=O)sc4C(c4ccc(OC)c(OC)c4)C3C2=O)cc1 (centres undefined)	8.8	-0.5	-5.6	1.0	-3.0
O=C(O)/C=C/C(=O)N1CCN(S(=O)(=O)c2cc(C(F)(F)F)ccc2Cl)CC1	30.8	53.1*	9.8	33.8	17.7
Cc1onc(-c2ccccc2)c1C(=O)N=C(N)c1ccc(C(F)(F)F)cc1	10.6	0.6	4.6	4.3	-1.2
Cc1cc(C(=O)Cn2nc(C(=O)O)c3ccccc3c2=O)c(C)n1-c1cccc(C(F)(F)F)c1	23.9	24.0	13.5	71.7*	16.7
Cc1ccc(C(C#N)c2ccc3c(C(F)(F)F)cc(C(F)(F)F)nc3n2)cc1 (centres undefined)	-0.8	-14.3	55.4*	-5.9	-3.3
CCN(CC)c1ccc(/C=N/NS(=O)(=O)c2cccc([N+](=O)[O-])c2)cc1	52.1*	-9.9	2.9	28.2	-14.4
C/C(=C/Cc1c(O)cc2oc(C)cc(=O)c2c1O)COC1OC(CO)C(O)C(O)C1O (centres undefined)	9.6	-15.9	-11.1	-0.8	-3.5
CCN(CC)c1ccc(NC(=O)c2nc3nc(C)cc(C(F)F)n3n2)cc1	10.8	48.1*	3.6	8.6	22.1
O=C(CN1CCN(c2ccc(C(F)(F)F)cn2)CC1)Nc1ccc2c(c1)OCO2	3.1	-3.2	9.4	-3.1	-8.7
Cc1cc(C)n(-c2nnc(C)n2NS(=O)(=O)c2ccc(F)cc2)n1	71.5*	3.7	1.2	9.8	2.3
Cc1cc(=O)n2[nH]cnc2n1	24.4	41.5*	12.1	18.1	9.3
C/C(=N\Nc1ccc(S(=O)(=O)N2CCOCC2)cc1[N+](=O)[O-])C(C)C	3.1	-3.4	-4.9	-5.7	-7.5
O=C(Oc1ccc2c(=O)c(Cl)coc2c1)c1cccnc1	29.9	-9.5	-199.5	65.8*	23.1
c1ccc(COc2ccc(CNCc3cccnc3)cc2)cc1	0.4	3.1	21.9	-6.1	-2.0
Cc1c(Cl)cccc1NC(=O)Cn1cc(C(F)(F)F)cc(Cl)c1=O	1.9	-6.9	-35.2	-1.7	3.2
CCN1CCN(CCNC(=O)c2cn(Cc3ccccc3F)nn2)CC1	1.6	-8.9	-6.5	6.4	-1.3
NC(=O)c1c(NC(=O)Cn2nc(C(=O)O)c3ccccc3c2=O)sc2c1CCCC2	32.2	33.7	-6.9	21.5	98.7*
O=C1C[C@H]2[C@H](CO)[C@@H](OC(=O)c3ccc(-c4ccccc4)cc3)C[C@H]2O1	10.3	71.7*	11.9	17.3	19.3
O=C(COC(=O)COc1ccc(Cl)cc1Cl)Nc1cccnc1Cl	4.9	-29.6	19.2	15.7	-5.1
Cc1cc(OC(=O)c2ccc(Cl)cc2Cl)nc(C)n1	45.4*	-53.3	-17.7	6.5	4.1
CCN(C(=O)COC(=O)/C=C/c1c(C)nn(-c2ccccc2)c1C)C1CCS(=O)(=O)C1 (centres undefined)	26.3	31.6	5.0	42.6*	14.5
SMILES	FXIIa inh 1536	KLK5 inh	m-calpain inh	FXIa inh 1536	thrombin 1536
COc1ccc(N(CC(=O)NCc2cccnc2)S(=O)(=O)c2ccccc2[N+](=O)[O-])c(OC)c1	12.5	8.6	-19.6	2.9	-1.7
CCCNS(=O)(=O)c1ccc(CCC(=O)Nc2cc(Cl)ccc2Oc2ccccc2)cc1	11.9	-15.9	7.8	3.9	-1.6
CCOC(=O)N1CCN(c2ccc(C(=O)c3cccc(F)c3)cc2)CC1	-1.8	-0.3	58.0*	-7.0	-6.4
CC(=O)Nc1ccc(C(=O)N(C)C(C(=O)Nc2ccccc2)c2ccccn2)cc1 (centres undefined)	12.6	-19.9	2.0	10.0	1.5
COC(=O)c1ccccc1NC(=O)CN1CCC(C)CC1	3.0	-3.7	-3.1	1.1	-7.3
Cc1cn2c(nc(=O)c3cccnc32)s1	-2.2	-15.1	-213.2	-3.8	-6.0
CCCCC(=O)NC(=S)Nc1ccc(NC(=O)C(C)C)c(OC)c1	4.5	2.2	10.8	-0.7	-5.9
O=C(Oc1ccc2c(=O)c(Oc3ccc4ccccc4c3)coc2c1)c1cccnc1	3.0	-5.4	-322.1	0.2	-4.5
Cc1ccccc1NC(=O)Cn1c(O)c(N=NC(=O)c2ccccc2O)c2ccccc21	11.2	65.5*	3.5	19.9	24.0
COc1cccc(OCCNc2cc(N3CCOCC3)ccc2[N+](=O)[O-])c1	-1.6	9.5	21.8	-6.6	-7.6
O=C(Nc1cc(Sc2nc3ccccc3s2)cc([N+](=O)[O-])c1)c1ccccc1	12.5	-4.2	2.3	7.6	1.5
COCCN(C(=O)C1CCCC1)c1c(N)n(Cc2ccccc2)c(=O)[nH]c1=O	7.0	3.1	11.4	-1.0	-9.9
COc1cc(C=O)ccc1Oc1nc(Nc2ccc(F)cc2F)nc(N2CCOCC2)n1	33.8	62.6*	-39.2	27.2	10.3
CC(C)(C)C1CCc2onc(C(=O)NCc3ccc(F)cc3)c2C1 (centres undefined)	9.3	0.6	51.8*	-2.6	-1.9
O=C(O)CP(=O)(c1ccccc1)c1ccccc1	17.8	41.8*	1.4	2.3	9.5
Cc1cccc(OCC(=O)N/N=C/c2ccccc2C(=O)O)c1	25.8	41.9*	29.1	43.1*	33.8
COc1cccc(CNc2ccc(S(N)(=O)=O)cc2)c1OC	107.5*	31.1	5.2	5.8	17.8
Cc1c(=O)n(OCc2ccccc2F)c2ccccc2[n+]1[O-]	-12.0	-14.1	73.4*	-11.2	-8.3
COc1ccccc1N=Cc1nc(-c2ccccc2)oc1OC(C)=O	31.4	-4.5	16.9	43.5*	26.0
Cn1c(=NC(=O)COc2ccccc2)sc2cccc(F)c21	20.1	19.1	3.0	10.2	19.8
O=C(CCC(=O)N1CCN(S(=O)(=O)c2ccc(Cl)cc2)CC1)Nc1cccc(Br)c1	16.2	-23.3	83.2*	12.6	1.5
O=C(CN1CC[n+]2c(-c3cccs3)csc21)c1ccc(-c2ccccc2)cc1	-1.8	-9.9	57.8*	-2.7	2.5
Cc1ccccc1N1C(=S)NC2c3ccccc3OC1(C)C2C(=O)N(C)C (centres undefined)	-1.4	-15.6	-13.3	-0.9	1.6
O=C(NNc1c(Cl)cc(Cl)cc1Cl)c1n[nH]c(=O)c2ccccc12	73.5*	35.9	18.4	21.3	28.2
O=C(c1cc2ccccc2s1)N1CCOCC1	7.1	-1.6	1.9	3.1	-6.5
Cc1ccc(C)c(N(CC(=O)Nc2cc(Cl)ccc2Oc2ccccc2)S(C)(=O)=O)c1	-6.6	-1.0	0.0	-5.0	-4.9
COc1ccc(C2=CC(=O)CC(c3ccc(OC)cc3)C2)cc1 (centres undefined)	8.3	-1.4	16.4	2.5	7.2
C=C(CCC(=O)c1ccccc1)C(=O)c1ccccc1	-6.2	19.0	13.4	-1.5	40.9*
